In brackets after ≈: the same amount, converted by molar mass.
Tests used:
Mycobacterium kansasii [1] = test: Antimycobacterial activity against Mycobacterium kansasii 6509/96 clinical isolate after 21 days by micromethod; format: functional; details: 6509/96, 504 h
Summary of the method: (§1)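 Inocula: M. tuberculosis My 331/88 at 10^-3 dilution, M. avium My 330/88 at 10^-5, M. kansasii My 235/80 and clinical isolate 6509/96 at 10^-4. Compounds added in DMSO at 1000 down to 0.5 (twofold series). Read at 14 and 21 days, plus 7 days for M. kansasii. MIC taken as lowest concentration inhibiting growth.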

Mycobacterium kansasii [2] = test: Antimycobacterial activity against Mycobacterium kansasii 6509/96 clinical isolate after 14 days by micromethod; format: functional; details: 6509/96, 336 h; summary of the method: as §1
[3] = system: Mycobacterium tuberculosis; test: Antimycobacterial activity against Mycobacterium tuberculosis 331/88 after 21 days by micromethod; format: functional; details: 331/88, 504 h; summary of the method: as §1
[4] = system: Mycobacterium tuberculosis; test: Antimycobacterial activity against Mycobacterium tuberculosis 331/88 after 14 days by micromethod; format: functional; details: 331/88, 336 h; summary of the method: as §1
Mycobacterium avium [5] = test: Antimycobacterial activity against isoniazid resistance Mycobacterium avium 330/88 after 14 days by micromethod; format: functional; details: 330/88, 336 h; summary of the method: as §1
Mycobacterium kansasii [6] = test: Antimycobacterial activity against isoniazid resistance Mycobacterium kansasii 225/80 after 7 days by micromethod; format: functional; details: 225/80, 168 h
Mycobacterium avium [7] = test: Antimycobacterial activity against isoniazid resistance Mycobacterium avium 330/88 after 21 days by micromethod; format: functional; details: 330/88, 504 h; summary of the method: as §1
[8] = target: T1, Isocitrate lyase (Mycobacterium tuberculosis) (UniProt P9WKK7); test: Inhibition of Mycobacterium tuberculosis H37Rv isocitrate lyase expressed in Escherichia coli HB101 at 10 umol/L
T1 sequence (whole entry): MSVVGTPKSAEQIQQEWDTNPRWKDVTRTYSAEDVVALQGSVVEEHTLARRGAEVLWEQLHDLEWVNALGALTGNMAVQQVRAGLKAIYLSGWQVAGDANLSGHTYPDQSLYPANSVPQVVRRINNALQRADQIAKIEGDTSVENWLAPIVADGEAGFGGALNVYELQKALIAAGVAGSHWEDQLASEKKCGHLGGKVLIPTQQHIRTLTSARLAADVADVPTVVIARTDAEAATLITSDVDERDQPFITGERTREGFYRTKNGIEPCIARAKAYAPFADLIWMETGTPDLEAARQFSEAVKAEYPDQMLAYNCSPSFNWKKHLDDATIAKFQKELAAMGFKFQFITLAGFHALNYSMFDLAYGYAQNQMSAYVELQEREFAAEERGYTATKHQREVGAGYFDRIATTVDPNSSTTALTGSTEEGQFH
Summary of the method: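 Isocitrate lyase assayed per Dixon–Kornberg in 96-well format. Buffer: 50 mmol/L KH2PO4, 4 mmol/L MgCl2, 4 mmol/L phenylhydrazine, 12 mmol/L cysteine, pH 7.0. Glyoxylate phenylhydrazone read at 324 nm. Compounds added in DMSO, with DMSO-alone inhibition subtracted.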

Mycobacterium kansasii [9] = test: Antimycobacterial activity against Mycobacterium kansasii 6509/96 clinical isolate after 7 days by micromethod; format: functional; details: 6509/96, 168 h; summary of the method: as §1
Mycobacterium kansasii [10] = test: Antimycobacterial activity against isoniazid resistance Mycobacterium kansasii 225/80 after 21 days by micromethod; format: functional; details: 225/80, 504 h
Mycobacterium kansasii [11] = test: Antimycobacterial activity against isoniazid resistance Mycobacterium kansasii 225/80 after 14 days by micromethod; format: functional; details: 225/80, 336 h

Structure (SMILES)	MIC (Mycobacterium kansasii [1]) [µM]	MIC (Mycobacterium kansasii [2]) [µM]	MIC [3] [µM]	MIC [4] [µM]	MIC (Mycobacterium avium [5]) [µM]	MIC (Mycobacterium kansasii [6]) [µM]	MIC (Mycobacterium avium [7]) [µM]	inhibition [8] [%]	MIC (Mycobacterium kansasii [9]) [µM]	MIC (Mycobacterium kansasii [10]) [µM]	MIC (Mycobacterium kansasii [11]) [µM]
COc1ccc(Cl)cc1-c1nc2cc(Cl)c(Cl)cc2o1	125 (≈ 41.1 µg/mL)	125 (≈ 41.1 µg/mL)	125 (≈ 41.1 µg/mL)	125 (≈ 41.1 µg/mL)	125 (≈ 41.1 µg/mL)	125 (≈ 41.1 µg/mL)	125 (≈ 41.1 µg/mL)	4	125 (≈ 41.1 µg/mL)	125 (≈ 41.1 µg/mL)	125 (≈ 41.1 µg/mL)
COc1ccc(Cl)cc1-c1nc2ccc(Br)cc2o1	125 (≈ 42.3 µg/mL)	125 (≈ 42.3 µg/mL)	125 (≈ 42.3 µg/mL)	125 (≈ 42.3 µg/mL)	125 (≈ 42.3 µg/mL)	125 (≈ 42.3 µg/mL)	125 (≈ 42.3 µg/mL)	0	125 (≈ 42.3 µg/mL)	125 (≈ 42.3 µg/mL)	125 (≈ 42.3 µg/mL)
COc1cc(Cl)ccc1-c1nc2cc(Cl)c(Cl)cc2o1	250 (≈ 82.1 µg/mL)	250 (≈ 82.1 µg/mL)	250 (≈ 82.1 µg/mL)	250 (≈ 82.1 µg/mL)	250 (≈ 82.1 µg/mL)	250 (≈ 82.1 µg/mL)	500 (≈ 164 µg/mL)	0	250 (≈ 82.1 µg/mL)	250 (≈ 82.1 µg/mL)	250 (≈ 82.1 µg/mL)
O=C(O)CC[N+](=O)[O-]								25			
COc1cc(Cl)ccc1-c1nc2ccc(Br)cc2o1	125 (≈ 42.3 µg/mL)	125 (≈ 42.3 µg/mL)	125 (≈ 42.3 µg/mL)	125 (≈ 42.3 µg/mL)	125 (≈ 42.3 µg/mL)	125 (≈ 42.3 µg/mL)	125 (≈ 42.3 µg/mL)	0	125 (≈ 42.3 µg/mL)	125 (≈ 42.3 µg/mL)	125 (≈ 42.3 µg/mL)
COc1cc(Cl)ccc1C(=O)Nc1ccc(C(F)(F)F)cc1OC(=O)c1ccc(Cl)cc1OC	250 (≈ 129 µg/mL)	250 (≈ 129 µg/mL)	250 (≈ 129 µg/mL)	250 (≈ 129 µg/mL)	62.5 (≈ 32.1 µg/mL)		62.5 (≈ 32.1 µg/mL)	8	250 (≈ 129 µg/mL)	250 (≈ 129 µg/mL)	250 (≈ 129 µg/mL)
COc1cc(Cl)ccc1-c1nc2cc(Br)ccc2o1	250 (≈ 84.6 µg/mL)	250 (≈ 84.6 µg/mL)	250 (≈ 84.6 µg/mL)	250 (≈ 84.6 µg/mL)	250 (≈ 84.6 µg/mL)	250 (≈ 84.6 µg/mL)	250 (≈ 84.6 µg/mL)	0	250 (≈ 84.6 µg/mL)	250 (≈ 84.6 µg/mL)	250 (≈ 84.6 µg/mL)
COc1ccc(Cl)cc1-c1nc2ccc(C(F)(F)F)cc2o1	62.5 (≈ 20.5 µg/mL)	62.5 (≈ 20.5 µg/mL)	62.5 (≈ 20.5 µg/mL)	62.5 (≈ 20.5 µg/mL)	250 (≈ 81.9 µg/mL)	250 (≈ 81.9 µg/mL)	250 (≈ 81.9 µg/mL)	0	62.5 (≈ 20.5 µg/mL)	250 (≈ 81.9 µg/mL)	250 (≈ 81.9 µg/mL)
COc1cc(Cl)ccc1-c1nc2ccc(C(F)(F)F)cc2o1	250 (≈ 81.9 µg/mL)	250 (≈ 81.9 µg/mL)	250 (≈ 81.9 µg/mL)	250 (≈ 81.9 µg/mL)	125 (≈ 41 µg/mL)		125 (≈ 41 µg/mL)	0	250 (≈ 81.9 µg/mL)	250 (≈ 81.9 µg/mL)	250 (≈ 81.9 µg/mL)
COc1ccc(Cl)cc1C(=O)Nc1cc(Cl)ccc1O	16 (≈ 4.99 µg/mL)	16 (≈ 4.99 µg/mL)	32 (≈ 9.99 µg/mL)	16 (≈ 4.99 µg/mL)	125 (≈ 39 µg/mL)	4 (≈ 1.25 µg/mL)	125 (≈ 39 µg/mL)	0	8 (≈ 2.5 µg/mL)	16 (≈ 4.99 µg/mL)	16 (≈ 4.99 µg/mL)
COc1ccc(Cl)cc1C(=O)Nc1cc(Cl)c(Cl)cc1OC(=O)c1cc(Cl)ccc1OC	8 (≈ 4.12 µg/mL)	8 (≈ 4.12 µg/mL)	8 (≈ 4.12 µg/mL)	8 (≈ 4.12 µg/mL)	62.5 (≈ 32.2 µg/mL)	4 (≈ 2.06 µg/mL)	62.5 (≈ 32.2 µg/mL)	3	4 (≈ 2.06 µg/mL)	8 (≈ 4.12 µg/mL)	8 (≈ 4.12 µg/mL)
COc1ccc(Cl)cc1C(=O)Nc1ccc(C(F)(F)F)cc1OC(=O)c1cc(Cl)ccc1OC	8 (≈ 4.11 µg/mL)	8 (≈ 4.11 µg/mL)	250 (≈ 129 µg/mL)	250 (≈ 129 µg/mL)	62.5 (≈ 32.1 µg/mL)		62.5 (≈ 32.1 µg/mL)	9	8 (≈ 4.11 µg/mL)	16 (≈ 8.23 µg/mL)	8 (≈ 4.11 µg/mL)
NNC(=O)c1ccncc1 [ISONIAZID]	4 (≈ 0.549 µg/mL)	4 (≈ 0.549 µg/mL)	0.5 (≈ 0.0686 µg/mL)	0.5 (≈ 0.0686 µg/mL)	> 250	> 250	> 250		4 (≈ 0.549 µg/mL)	> 250	> 250
COc1ccc(Cl)cc1-c1nc2cc(Br)ccc2o1	250 (≈ 84.6 µg/mL)	250 (≈ 84.6 µg/mL)	250 (≈ 84.6 µg/mL)	250 (≈ 84.6 µg/mL)	250 (≈ 84.6 µg/mL)	250 (≈ 84.6 µg/mL)	250 (≈ 84.6 µg/mL)	0	250 (≈ 84.6 µg/mL)	250 (≈ 84.6 µg/mL)	250 (≈ 84.6 µg/mL)
COc1cc(Cl)ccc1-c1nc2ccc(Cl)cc2o1	62.5 (≈ 18.4 µg/mL)	62.5 (≈ 18.4 µg/mL)	125 (≈ 36.8 µg/mL)	125 (≈ 36.8 µg/mL)	62.5 (≈ 18.4 µg/mL)	62.5 (≈ 18.4 µg/mL)	62.5 (≈ 18.4 µg/mL)	0	62.5 (≈ 18.4 µg/mL)	62.5 (≈ 18.4 µg/mL)	62.5 (≈ 18.4 µg/mL)
COc1cc(Cl)ccc1C(=O)Nc1ccc(Cl)cc1OC(=O)c1ccc(Cl)cc1OC	62.5 (≈ 30 µg/mL)	16 (≈ 7.69 µg/mL)	8 (≈ 3.85 µg/mL)	4 (≈ 1.92 µg/mL)	62.5 (≈ 30 µg/mL)	16 (≈ 7.69 µg/mL)	62.5 (≈ 30 µg/mL)	0	8 (≈ 3.85 µg/mL)	125 (≈ 60.1 µg/mL)	32 (≈ 15.4 µg/mL)
COc1ccc(Cl)cc1-c1nc2cc(Cl)ccc2o1	250 (≈ 73.5 µg/mL)	250 (≈ 73.5 µg/mL)	125 (≈ 36.8 µg/mL)	125 (≈ 36.8 µg/mL)	250 (≈ 73.5 µg/mL)	250 (≈ 73.5 µg/mL)	250 (≈ 73.5 µg/mL)	0	250 (≈ 73.5 µg/mL)	250 (≈ 73.5 µg/mL)	250 (≈ 73.5 µg/mL)
